Assay results: paper PMC9934531 (bioRxiv, 2023)
Like-named read-outs stand apart in the source and are kept apart here.

Tests used:
[1] = test system: slow skeletal muscle (soleus) fibers; assay: Calcium sensitivity of force generation in slow skeletal muscle; assay type: cell-based, rat; details: 20 μM compound
Summary of the method: (§1)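 Four male Sprague Dawley rats (7–9 months); cardiac trabeculae (n=10) and soleus fibers (n=10), soleus fibers typed slow by SDS-PAGE. Force measured in activating solutions of graded pCa, first without then with 20 μM test compound. pCa50 taken from force–pCa curve fits, and the with/without difference was analysed per preparation by paired Student's t-test. Maximal force was the mean of pCa 4.0 activations (every third; n=6), without then with compound.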

[2] = biological target: hydrophobic patch of cNTnC in the presence of cTnIsp; details: cited from earlier work
[3] = test system: cardiac trabeculae; assay: Calcium sensitivity of force generation in isolated cardiac trabeculae; assay type: cell-based, rat; details: 20 μM compound
Summary of the method: as §1

O=C(CSc1nc(-c2ccccc2)c(-c2ccccc2)[nH]1)Nc1nccs1 [Compound 7930079, 2-[(4,5-diphenyl-1H-imidazol-2-yl)thio]-N-1,3-thiazol-2-ylacetamide]
effect on average maximal force generation ([1]; pCa 4.0, slow fibers, P=0.39): no effect | shift of force/pCa curve to higher sensitivity (ΔpCa50) ([1]; rat slow fibers, n=10, P<.01): 0.20 ± 0.03 pCa unit | Kd ([2]; read-out: apparent experimental binding affinity): 1.45 ± 0.09 µM | decrease in average maximal force ([3]; pCa 4.0, cardiac trabeculae, P=0.001): 8% | shift of force/pCa curve to higher sensitivity (ΔpCa50) ([3]; rat cardiac trabeculae, n=10, P<.01): 0.05 ± 0.04 pCa unit

CN1CCN(CCCN2c3ccccc3Sc3ccc(C(F)(F)F)cc32)CC1 [TFP, trifluoperazine]
Kd [2]: 110 ± 20 µM

CC(C)COCC(CN(Cc1ccccc1)c1ccccc1)N1CCCC1 (centres unmarked) [bepridil]
Kd [2]: 380 ± 60 µM

C[C@@H]1CC(=O)NN=C1c1ccc(NN=C(C#N)C#N)cc1 [levosimendan]
Kd [2]: ~700 µM
